From publication PMC11529822 (Lab on a Chip, 2024)

Assays:
[1] = tested on: HS-5 bone marrow stromal cells; assay: Tissue chip bone marrow stroma compartment: viability of HS-5 cells in collagen; format: cell-based, human; parameters: AUC HS-5: unit not given beside the values; conditions: for IC50: Homo sapiens, HS5, read-out: IC50 HS-5; for AUC HS-5: area under the dose-response curve, tissue chip, bone marrow stroma compartment
How it was run: (§1)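 Tumour compartment: MDA-MB-231 spheroids (10 × 10^3 cells, formed 4 days before seeding) in 3.5 mg mL−1 collagen. Liver (HepG2/C3A) and stroma (HS-5) compartments: 15 × 10^3 single cells in the same collagen. Medium 1:1 EMEM:DMEM under rocker-driven gravity flow. Test compound medium from day 1, replenished every 2 days, 5 days total. Four concentrations including control, 2–4 replicates; single-dose runs at 50 μM. PrestoBlue 15% v/v, 1 h, ex 560/em 590 nm; AUC computed.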

[2] = tested on: MDA-MB-231 breast cancer cells; format: cell-based, human; conditions: for IC50: Homo sapiens, MDA-MB-231, read-out: IC50 MDA-MB-231; for AUC MDA-MB-231: area under the dose-response curve, tissue chip, tumor compartment
How it was run: as §1

HepG2/C3A liver cells = assay: Tissue chip liver compartment: viability of HepG2/C3A cells in collagen; format: cell-based, human; conditions: for IC50: Homo sapiens, HepG2/C3A, read-out: IC50 HepG2/C3A; for AUC HepG2/C3A: area under the dose-response curve, tissue chip, liver compartment
How it was run: as §1

[3] = Tissue chip bone marrow stroma compartment: viability of HS-5 cells in collagen; format: cell-based, human; parameters: AUC HS-5: unit not given beside the values; conditions: human
How it was run: as §1

[4] = Tissue chip liver compartment: viability of HepG2/C3A cells in collagen; format: cell-based, human; conditions: human
How it was run: as §1

[5] = tested on: MDA-MB-231, HepG2/C3A and HS-5 cells; assay: Tissue chip dose response, summary across all three compartments; format: cell-based; conditions: Homo sapiens, read-out: IC50 values across all compartments
How it was run: as §1

IC50 [1]	IC50 [2]	IC50 (HepG2/C3A liver cells)	IC50 [5]	SMILES	AUC HS-5 [1]	AUC MDA-MB-231 [2]	AUC HepG2/C3A (HepG2/C3A liver cells)	viability at 5 days, 50 μM [3]	viability at 5 days, 50 μM [4]
4.6 nM	5.5 nM	231 nM		COc1cccc2c1C(=O)c1c(O)c3c(c(O)c1C2=O)C[C@@](O)(C(=O)CO)C[C@@H]3O[C@H]1C[C@H](N)[C@H](O)[C@H](C)O1 [Doxorubicin, doxorubicin]	0.45	0.47	0.72		
> 1000 nM	0.06 nM	12.2 nM		CC(=O)Nc1cccc(-n2c(=O)n(C3CC3)c(=O)c3c(Nc4ccc(I)cc4F)n(C)c(=O)c(C)c32)c1 [Trametinib, trametinib]	0.98	0.63	0.75		
			1000 to 10000 nM	O=c1[nH]cc(F)c(=O)[nH]1 [5-FU, 5-fluorouracil]				24%	20%
